Data set [1] in a line: Selectivity index, ratio of CC50 for human MT4 cells to EC50 for reverse transcriptase L100I mutant in human MT4 cells infected HIV1 3B.
Data set [2] in a line: Selectivity index, ratio of CC50 for human MT4 cells to EC50 for reverse transcriptase K103N mutant in human MT4 cells infected HIV1 3B.
A short description of data set [3]: Selectivity index, ratio of CC50 for human MT4 cells to EC50 for reverse transcriptase Y181C mutant in human MT4 cells infected HIV1 3B.
Data set [4] can be described thus: Selectivity index, ratio of CC50 for human MT4 cells to EC50 for reverse transcriptase Y188L mutant in human MT4 cells infected HIV1 3B.
A short description of data set [5]: Selectivity index, ratio of CC50 for human MT4 cells to EC50 for reverse transcriptase E138K mutant in human MT4 cells infected HIV1 3B.
Data set [6] is described as follows: Selectivity index, ratio of CC50 for human MT4 cells to EC50 for reverse transcriptase F227L/V106A double mutant in human MT4 cells infected HIV1 3B.
A short description of data set [7]: Selectivity index, ratio of CC50 for human MT4 cells to EC50 for HIV1 RES056 reverse transcriptase K103N/Y181C double mutant infected in human MT4 cells.
Data set [8] is described as follows: Fold resistance, ratio of EC50 for reverse transcriptase L100I mutant in human MT4 cells infected HIV1 3B to EC50 for wild type HIV1 3B harboring reverse transcriptase infected in human MT4 cells. Type of data set: functional. The method in brief: (§1)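 MT-4 cells at 6 × 10^5 cells/mL were infected with WT HIV-1 IIIB or RT-mutant strains at 100−300 CCID50, with 5-fold serial compound dilutions in triplicate wells. After 5 days, viability was read by MTT reduction at 540 and 690 nm, using the median OD of three wells. […] Fold resistance is mutant EC50 divided by WT EC50.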

Data set [9] is described as follows: Fold resistance, ratio of EC50 for reverse transcriptase K103N/Y181C double mutant in human MT4 cells infected HIV1 RES056 to EC50 for wild type HIV1 3B harboring reverse transcriptase infected in human MT4 cells. Type of data set: functional. Summed up: as §1
The subject of data set [10] is Human immunodeficiency virus 1. In words: Antiviral activity against wild type HIV1 3B harboring reverse transcriptase infected in human MT4 cells assessed as protection against virus induced cytotoxicity after 5 days by MTT assay. Type of data set: functional, cell-based. The following applies: Human immunodeficiency virus 1, 3B, MT4, 120 h.
Data set [11] relates to Human immunodeficiency virus 2. As to the kind of experiment: Antiviral activity against HIV2 ROD harboring reverse transcriptase infected in human MT4 cells assessed as protection against virus induced cytotoxicity after 5 days by MTT assay. The format is functional, cell-based. The following applies: Human immunodeficiency virus 2, ISOLATE ROD, MT4, 120 h.
Data set [12] is described as follows: Cytotoxicity against human MT4 cells assessed as cell viability after 5 days by MTT assay. Type of data set: cell-based. On the technique in general: Formazan colour is commonly taken as a measure of viable cells.
The nature of data set [13]: Selectivity index, ratio of CC50 for human MT4 cells to EC50 for wild type HIV1 3B harboring reverse transcriptase infected in human MT4 cells.
Data set [14] concerns Human immunodeficiency virus type 1 reverse transcriptase (Human immunodeficiency virus 1), Q72547 [K103N]. As to the kind of experiment: Potency index, ratio of EC50 for NVP to EC50 for test compound for reverse transcriptase K103N mutant in human MT4 cells infected HIV1 3B. The format is cell-based.
Data set [15] shares this test system. In words: Potency index, ratio of EC50 for EFV to EC50 for test compound for reverse transcriptase K103N mutant in human MT4 cells infected HIV1 3B. The format is cell-based.
A short description of data set [16]: Fold resistance, ratio of EC50 for reverse transcriptase K103N mutant in human MT4 cells infected HIV1 3B to EC50 for wild type HIV1 3B harboring reverse transcriptase infected in human MT4 cells. The format is functional. Summed up:
as §1

Data set [17] in a line: Fold resistance, ratio of EC50 for reverse transcriptase E138K mutant in human MT4 cells infected HIV1 3B to EC50 for wild type HIV1 3B harboring reverse transcriptase infected in human MT4 cells. Type of data set: functional. Summed up: as §1
Data set [18] is described as follows: Fold resistance, ratio of EC50 for reverse transcriptase Y181C mutant in human MT4 cells infected HIV1 3B to EC50 for wild type HIV1 3B harboring reverse transcriptase infected in human MT4 cells. The format is functional. Summed up: as §1
Data set [19] in a line: Fold resistance, ratio of EC50 for reverse transcriptase Y188L mutant in human MT4 cells infected HIV1 3B to EC50 for wild type HIV1 3B harboring reverse transcriptase infected in human MT4 cells. Type of data set: functional. Summed up: as §1
A short description of data set [20]: Fold resistance, ratio of EC50 for reverse transcriptase F227L/V106A double mutant in human MT4 cells infected HIV1 3B to EC50 for wild type HIV1 3B harboring reverse transcriptase infected in human MT4 cells. Type of data set: functional. Summed up:
as §1

Data set [21] can be described thus: Inhibition of recombinant wild type HIV1 3B reverse transcriptase infected in human MT4 cells assessed as decrease in biotin-dUTP incorporation after 1 hr. Type of data set: cell-based. The following applies: Human immunodeficiency virus 1, 3B, MT4, 1 h. The method in brief:
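Recombinant HIV-1 RT assayed with a kit ELISA. Enzyme, reconstituted template and nucleotides (DIG-dUTP, biotin-dUTP, dTTP) were incubated in incubation buffer with or without inhibitor for 1 h at 37 °C. Product was captured on streptavidin plates for 1 h at 37 °C, then anti-DIG-POD was added for 1 h at 37 °C, followed by ABTS. Read at OD405.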

Turning to `Cc1cc(C#N)cc(C)c1Oc1nc(NC2CCN(Cc3ccc(S(N)(=O)=O)cc3)CC2)nc2ccsc12`, the selectivity ratio in [1] (MT4 cells) is over 67400; in [2] (MT4 cells), over 78100; in [3] (MT4 cells), over 70000; in data set [4] (MT4 cells), over 75800; in data set [5] (MT4 cells), over 78100; in data set [6] (MT4 cells), over 53500. Moreover, the selectivity ratio in data set [7] (MT4 cells) was over 7350. Moreover, the entries for the “Ratio EC50” value in data set [8] and in [9] were 2.4 and 21, respectively.
Turning to `Cc1cc(C#N)cc(C)c1Oc1nc(NC2CCN(Cc3ccc(S(C)(=O)=O)cc3)CC2)nc2sccc12`, the EC50 (usually the concentration giving half of the maximal effect) in [10] was 3.56 nM; in data set [11], over 1190 nM. Besides, in [12], the CC50 (as a rule, the concentration that lowers cell viability or growth by half) at 120 h was determined as 1190 nM. For the same compound, the selectivity ratio is 335 in [13] (MT4 cells); 152 in [1] (MT4 cells); 725 in data set [2] (MT4 cells); 200 in [3] (MT4 cells); 124 in [4] (MT4 cells); 164 in [5] (MT4 cells). Moreover, the selectivity ratio turned out to be 137 in data set [6] (MT4 cells) and 28 in data set [7] (MT4 cells). Also, the Ratio EC50 in data set [14] is 3370; in [15], 50.
For `Cc1cc(C#N)cc(C)c1Oc1nc(Nc2ccc(C#N)cc2)nc(N)c1Br` [ETRAVIRINE], the EC50 in data set [10] amounted to 4.07 nM. In data set [12], the CC50 at 120 h is over 4590 nM. Further, the selectivity ratio in data set [13] was over 1130; in data set [1] it was over 853; in data set [2], over 1950; in [3], over 291; in data set [4] it was over 224; in data set [5], over 318. Moreover, the results for the selectivity ratio in [6] and in [7] were 156 and over 270, respectively. For the same compound, the “Ratio EC50” value in [16] is 0.6 - 7.2; in data set [17], 0.6 - 7.2; in data set [8], 1.3; in data set [9] it was 4.2; in data set [18], 0.6 - 7.2; in data set [19], 0.6 - 7.2. Moreover, the “Ratio EC50” value in data set [20] is 0.6 - 7.2. Also, in [21], the IC50 (as a rule, the concentration needed to halve the response being measured) came out at 1000 nM.
In the case of `Cc1cc(C#N)cc(C)c1Oc1nc(NC2CCN(Cc3ccc(S(N)(=O)=O)cc3)CC2F)nc2ccsc12` (stereo not given), the figures for the EC50 in data set [10] and in data set [11] were 5.69 nM and over 5150 nM, respectively. Moreover, the cytotoxic concentration (CC50) at 120 h in [12] was determined as 5150 nM. For the same compound, the selectivity ratio stood at 906 in data set [13] (MT4 cells); 576 in data set [1] (MT4 cells); 653 in data set [2] (MT4 cells); 171 in data set [3] (MT4 cells); 370 in data set [4] (MT4 cells); 296 in data set [5] (MT4 cells). Moreover, the selectivity ratio in data set [6] (MT4 cells) is 590; in data set [7] (MT4 cells), 138. For the same compound, the “Ratio EC50” value in [16], in data set [17], in [8], in data set [9], in data set [18] and in data set [19] was 1.4 - 6.5 in each case. For the same compound, the “Ratio EC50” value in data set [20] is reported as 1.4 - 6.5.
Take `Cc1cc(/C=C/C#N)cc(C)c1Oc1nc(NC2CCN(Cc3cccnc3)CC2)nc2ccsc12`: the half-maximal effective concentration (EC50) is 3.22 nM in [10] and over 3860 nM in data set [11]. In addition, the CC50 at 120 h in [12] was found to be 3860 nM. The selectivity ratio in data set [13] (MT4 cells) stood at 1200; in data set [1] (MT4 cells), 866; in data set [2] (MT4 cells), 872; in data set [3] (MT4 cells), 637; in data set [4] (MT4 cells), 358; in data set [5] (MT4 cells) it was 587. Also, the figures for the selectivity ratio in data set [6] (MT4 cells) and in data set [7] (MT4 cells) were 664 and 308, respectively. The “Ratio EC50” value in data set [9] is 3.4 - 6.
